Screening data deposited in PubChem by The Scripps Research Institute Molecular Screening Center.
The list is not random: actives were taken first. Their share in the collection is about 2.7%.
SIAE inh = human SIAE inhibition, primary screen; Q9HAT2; SIAE FP-Rh probe binding, fluorescence polarization; inhibition, % at 9.66 µM; actives 0.69% (n = 370,000);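 active = inhibition above a cutoff: mean of compounds within the control limits plus 3 SD of those, cut at about 17% in these data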;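 note: 0% = plate median of compound wells and 100% = probe without SIAE protein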
HTRA1 inh = HTRA1 (human) protease inhibition | Q92743 | inhibition, % at 5.96 µM | actives 0.5% (n = 340,000) | recombinant HTRA1, FP-rhodamine activity-based probe, fluorescence polarization | AID 504803; in the data active = inhibition above about 36%;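 note: 0% = enzyme with DMSO and 100% = wells lacking enzyme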
mABHD4 FP = inhibitors of mouse ABHD4. Q8VD66. purified mABHD4, FP-Rh probe fluorescence polarization. inhibition, % at 8.92 µM. actives 0.54% (n = 370,000). AID 720543;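 active = inhibition exceeding the mean over every tested compound plus 3 SD, cut at about 30% in these data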;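 note: 0% = plate median of compound wells and 100% = S159A mutant with DMSO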
Target sequence (Q8VD66 whole entry, looked up): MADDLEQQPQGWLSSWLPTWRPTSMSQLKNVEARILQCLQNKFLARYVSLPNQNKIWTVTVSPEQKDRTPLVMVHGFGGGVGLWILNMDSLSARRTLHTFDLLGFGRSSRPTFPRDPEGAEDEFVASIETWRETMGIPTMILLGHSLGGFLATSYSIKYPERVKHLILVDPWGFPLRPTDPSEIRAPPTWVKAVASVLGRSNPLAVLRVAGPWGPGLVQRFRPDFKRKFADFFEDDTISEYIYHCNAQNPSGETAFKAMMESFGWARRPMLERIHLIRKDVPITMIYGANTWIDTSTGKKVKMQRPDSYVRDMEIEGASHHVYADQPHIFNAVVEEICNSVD
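system = mouse ABHD4 enzyme, wild type | medium = HEPES pH 7.0, NaCl, Pluronic buffer | also added = FP-Rh probe | incubation = Enzyme–compound pre-incubation 45 min, then probe 60 min, both 25 °C | technique = fluorescence polarization, excitation 525 nm, emission 598 nm, BODIPY TMR filters | controls = S159A mutant high control, sample median low control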
TCR CD3 inh = human TCR-CD3 binding inhibition | TAMRA-labeled TCR probe fluorescence, biochemical | inhibition, % at 9.4 µM | actives 0.37% (n = 360,000);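 note: recombinant mutant TCR 2C K166C tagged with TAMRA read by polarization; 0% = receptor in buffer alone and 100% = receptor with positive control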
PRMT1 FP inh = PRMT1 (human) inhibition, primary screen; recombinant PRMT1, activity-based probe fluorescence polarization; inhibition, % at 2.79 µM; actives 1.3% (n = 370,000);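 active = inhibition above about 21% made by adding two undisclosed values, limit read from the data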
BSA probe FL = BSA probe counter-screen for TCR-CD3 inhibitors. shares compounds with TCR CD3 inh. TAMRA-labeled BSA probe fluorescence counterscreen. inhibition, % at 9.4 µM. actives 10% (n = 1,200). AID 652035; in the data active = inhibition above about 23%;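 note: 0% = buffer low control and 100% = reference high control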
TCR-CD3 conf = confirmation of human TCR-CD3 interaction inhibitors. shares compounds with TCR CD3 inh. TAMRA-labeled TCR probe fluorescence binding assay. inhibition, % at 9.4 µM. actives 48% (n = 1,200). AID 652036
An asterisk follows results filed as active; x = no result shown. Cut-off read from the data, not from the text of the source, unless noted: active = inhibition above about 19%; inactive = the rest.

SMILES	SIAE inh	HTRA1 inh	mABHD4 FP	TCR CD3 inh	PRMT1 FP inh	BSA probe FL	TCR-CD3 conf
COc1ccc(N=Cc2ccccc2O)cc1	4	2	-3	0	-3	x	x
CCCc1cc(-c2ccc3c(c2)COc2c4ccccc4nn2-3)on1	4	-19	13	-5	2	x	x
O=C(OCC(=O)N1CCc2ccccc21)c1c2c(nc3ccccc13)CCCC2	-9	-48	-4	44*	-3	1	4
COc1ccc(OCc2nn3c(-c4ccccc4)nnc3s2)cc1	10	x	-3	x	-1	x	x
Cc1ccc(CN(Cc2ccco2)C(=S)NCC(=O)NCc2cccnc2)cc1	0	-6	0	-1	20	x	x
COc1ccc(N2CCN(C(c3cccs3)C(C)NC(=O)C(=O)N3CCCC3)CC2)cc1 (centres undefined)	9	3	6	20*	2	1	1
O=C(Nc1ccc(S(=O)(=O)Nc2nccs2)cc1)c1nn(-c2ccccc2)ccc1=O	0	7	5	20*	4	-13	22*
Cc1ccc(NC(=O)C(C)OC(=O)c2ccc(NC(=O)CC#N)cc2)cc1S(=O)(=O)N1CCOCC1 (centres undefined)	-92	-40	-64	27*	-6	-3	4
O=c1c2c(-c3ccccc3)csc2ncn1/N=C/c1cccc([N+](=O)[O-])c1O	1	3	14	29*	1	-14	31*
CCCCC(=O)N(Cc1ccccc1)c1ccccc1C(=O)Nc1cc(OC)ccc1OC	8	x	-9	x	-3	x	x
COc1ccccc1C(=O)NNC(=O)c1ccc(NC(=O)CC(C)C)cc1	2	-10	-1	31*	1	1	32*
CCC1=NN(C(=O)c2cccc([N+](=O)[O-])c2)C(O)(c2ccc(C)cc2)C1 (centres undefined)	3	24	-3	30*	-5	-8	28*
C=C(C)c1cccc(C(C)(C)NC(=O)NNC(=O)c2ccccc2O)c1	2	20	9	31*	3	-17	15
Cc1ccc(-n2c(N)c(C(=O)N3CCCCC3)sc2=S)cc1	13	0	-4	-2	5	x	x
CCC(=O)Nc1ccc2nc3c(=O)[nH]c(=S)[nH]c3nc2c1	1	16	7	29*	14	-3	28*
O=C(CC1SC(=O)NC1=O)Oc1ccc(/C=N/NC(=O)c2ccccc2O)cc1 (centres undefined)	9	10	6	32*	5	-15	11
C[C@H](CO)N1C[C@H](C)[C@@H](CN(C)S(=O)(=O)c2cccs2)Oc2ccc(NC(=O)Nc3ccc(C(F)(F)F)cc3)cc2C1=O	-210	-123	-111	28*	1	8	19*
Cc1c(C(=O)N2CCC(C)CC2)oc2ccc3c(c12)C(O)CC1(CCCCC1)O3 (centres undefined)	-13	-23	11	21*	-1	2	5
CCN(CC1CCCO1)C(=O)CCc1nnc(CCc2ccccc2)o1 (centres undefined)	0	-1	-4	3	-2	x	x
Oc1ccc(Br)cc1/C=N/n1c(COc2ccccc2)n[nH]c1=S	5	11	0	20*	3	3	14
CC1=NN(c2ccccc2)C(=O)C1C(=S)SC1CC(=O)NC1=O (centres undefined)	11	8	4	-4	14	x	x
O=C(CSc1nc2ccccc2s1)Nc1ccc2c(c1)oc1ccccc12	7	-15	-10	24*	-5	0	3
CC(=O)c1ccc(S(=O)(=O)Nc2cccc(-n3cnnn3)c2)cc1	1	-5	-12	20*	1	4	12
Cc1cc(NC(=O)Cc2ccsc2)ccc1Br	-4	-14	-16	-4	-4	x	x
CN1CCN(S(=O)(=O)c2ccc(CNC(=O)c3ccccc3)s2)CC1	-4	4	0	-2	-1	x	x
SMILES	SIAE inh	HTRA1 inh	mABHD4 FP	TCR CD3 inh	PRMT1 FP inh	BSA probe FL	TCR-CD3 conf
Cc1ccccc1Cn1cnc2c(cnn2C(C)(C)C)c1=O	5	-3	-2	-6	0	x	x
Cc1cc(/C=N/n2c(COc3ccccc3C)nc3ccccc3c2=O)c(O)c([N+](=O)[O-])c1	10	32	3	21*	-2	14	53*
CCOc1ccccc1NC(=O)C(OC(=O)c1ccc(NC(=O)CC#N)cc1)c1ccccc1 (centres undefined)	-87	-102	-48	20*	1	-3	4
CCOC(=O)c1c2c(n(C)c1C)C(=O)C(=O)c1ccc(Br)cc1-2	1	7	2	-4	0	x	x
O=C(O)c1c[nH]c2c([N+](=O)[O-])cccc2c1=O	1	4	9	24*	2	-5	23*
CCN1C(=O)CSC1=Nc1ccc(C(=O)OC)cc1	2	2	1	3	-2	x	x
CCn1c(=O)n(CC(=O)N2CCC(C)CC2)c(=O)c2ccccc21	-1	x	1	x	1	x	x
Cc1ccc(C(O)c2ncc(-c3ccccc3Cl)[nH]2)cc1 (centres undefined)	-3	x	-8	0	-3	x	x
CCN(CC)c1ccc(/C=c2\sc3nc4ccccc4n3c2=O)c(O)c1	4	-9	25	28*	19	28*	21*
COc1ccc(Cl)cc1NC(=O)CN1CCN(S(=O)(=O)N2CCCCC2)CC1	-7	0	0	1	-2	x	x
O=C(NCc1cccc(Cl)c1)c1ccc(S(=O)(=O)N2CCCCC2)cc1	6	-5	-3	-2	-1	x	x
C[C@@H]1CN([C@H](C)CO)C(=O)c2cc(NC(=O)Nc3ccc(C(F)(F)F)cc3)ccc2O[C@H]1CN(C)S(=O)(=O)c1cccs1	-195	-158	-135	43*	0	10	23*
CN(CC1CCOCC1)C(=O)CC1C(=O)NCCN1C/C=C/c1ccccc1 (centres undefined)	-2	3	0	95*	-1	-1	0
O=C(N/N=C/c1cc(Br)ccc1O)c1cccc(N2CCCC2=O)c1	-7	16	5	30*	-5	-6	26*
O=C(CSc1nncn1-c1ccccn1)Nc1ccccc1Cl	-3	3	3	-4	2	x	x
CNC(=S)NNC(=O)c1cccn(Cc2cccc(Cl)c2)c1=O	9	-1	13	22*	-1	-9	27*
